The values below come from ChEMBL document CHEMBL1133105, “Antimalarial, antitrypanosomal, and antileishmanial activities and cytotoxicity of bis(9-amino-6-chloro-2-methoxyacridines): influence of the linker” (J Med Chem, 2000).

One assay has as its system Trypanosoma cruzi. The assay can be described thus: Percentage of activity against Trypanosoma cruzi at 1.56 uM. The class given is functional.
Details: not given
The method, boiled down:
(§1)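 Mouse peritoneal macrophages, 30 000/well, infected after 24 h with about 100 000 T. cruzi trypomastigotes per well plus 2-fold drug dilutions (12.5–1.56 µM). Incubated 4 days at 37 °C, 5% CO2. Methanol-fixed, Giemsa-stained and scored microscopically as % reduction of total parasite load (free trypomastigotes plus intracellular amastigotes) versus untreated controls.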
For `COc1ccc2nc3cc(Cl)ccc3c(NCCCN(CCCNc3c4ccc(Cl)cc4nc4ccc(OC)cc34)C(=O)C(CNC(=O)OC(C)(C)C)NC(=O)OC(C)(C)C)c2c1` (stereo not drawn), the Parasite load reduction worked out at 0%.
On to `COc1ccc2nc3cc(Cl)ccc3c(NCCCN(CCCNc3c4ccc(Cl)cc4nc4ccc(OC)cc34)C(=O)C(CCCCNC(=O)OCC3c4ccccc4-c4ccccc43)NC(=O)OC(C)(C)C)c2c1` (stereo not drawn), for which the Parasite load reduction is recorded as 0%.

The subject of another assay is Leishmania infantum. The experiment in a line: Percentage of activity against Leishmania infantum at 1.56 uM. The class given is functional.
Details: not given
The essentials: (§2)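 Starch-stimulated mouse peritoneal macrophages, 30 000/well, infected after 24 h with spleen-derived L. infantum amastigotes (10:1) together with 2-fold drug dilutions (12.5–1.56 µM). Incubated 7 days at 37 °C, 5% CO2. Wright-stained slides scored microscopically as % reduction of total parasite load or of infected macrophages. Uninfected treated cultures judged microscopically for macrophage toxicity.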
With `COc1ccc2nc3cc(Cl)ccc3c(NCCCN(CCCNc3c4ccc(Cl)cc4nc4ccc(OC)cc34)C(=O)C(CNC(=O)OC(C)(C)C)NC(=O)OC(C)(C)C)c2c1` (stereo not drawn), the “Antileishmanial activity (% reduction of parasite load)” value was found to be 80%.
The same measure, in the same setting: for `COc1ccc2nc3cc(Cl)ccc3c(NCCCN(CCCNc3c4ccc(Cl)cc4nc4ccc(OC)cc34)C(=O)C(CCCCNC(=O)OCC3c4ccccc4-c4ccccc43)NC(=O)OC(C)(C)C)c2c1` (stereo not drawn) the value was 0%.

Another assay concerns Trypanosoma brucei. The assay can be described thus: Percentage of activity against Trypanosoma brucei at 3.13 uM.
Details: not given
The class given is functional. The essentials:
(§3)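 Bloodstream-form T. brucei in HMI-9 medium, 10 000 parasites/well, exposed to 12.5, 6.25, 3.13 and 1.56 µM drug for 4 days. Read-out is % inhibition of parasite multiplication. Macrophage toxicity judged on mouse primary peritoneal macrophages.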
Regarding `COc1ccc2nc3cc(Cl)ccc3c(NCCCN(CCCNc3c4ccc(Cl)cc4nc4ccc(OC)cc34)C(=O)C(CNC(=O)OC(C)(C)C)NC(=O)OC(C)(C)C)c2c1` (stereo not drawn), the Parasite growth inhibition is 100%.
The same measure, in the same setting: the same measure for `COc1ccc2nc3cc(Cl)ccc3c(NCCCN(CCCNc3c4ccc(Cl)cc4nc4ccc(OC)cc34)C(=O)C(CCCCNC(=O)OCC3c4ccccc4-c4ccccc43)NC(=O)OC(C)(C)C)c2c1` (stereo not drawn): 100%.

For a further assay, the system named is Plasmodium falciparum. The experiment in a line: In vitro sensitivity for Plasmodium falciparum FcB1R. The class given is functional, organism-based.
Details: not given
The method, boiled down: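 Asynchronous P. falciparum cultures in human erythrocytes (0.5% parasitemia, 1% haematocrit) exposed to serially diluted drug for 24 h at 37 °C. [3H]hypoxanthine (0.5 µCi/well) then added for a further 24 h. Uptake compared with drug-free controls on the same plate. IC50 taken from the concentration–response curve, averaged over independent experiments. DMSO ≤0.1%.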
Broadly, the IC50 is the concentration needed to halve the response being measured. Higher therefore signals weaker potency. `COc1ccc2nc3cc(Cl)ccc3c(NCCCN(CCCNc3c4ccc(Cl)cc4nc4ccc(OC)cc34)C(=O)C(CNC(=O)OC(C)(C)C)NC(=O)OC(C)(C)C)c2c1` (stereo not drawn) returned a half-inhibitory concentration (IC50) of 55 nM. That is a double-digit nanomolar value.
Consider `COc1ccc2nc3cc(Cl)ccc3c(NCCCN(CCCNc3c4ccc(Cl)cc4nc4ccc(OC)cc34)C(=O)C(CCCCNC(=O)OCC3c4ccccc4-c4ccccc43)NC(=O)OC(C)(C)C)c2c1` (stereo not drawn), for which the 50% inhibitory concentration (IC50) worked out at 273 nM.

Another assay relates to Trypanosoma cruzi. The assay can be described thus: Percentage of activity against Trypanosoma cruzi at 6.25 uM Concentration. The class given is functional.
Details: not given
The essentials:
as §1
Regarding `COc1ccc2nc3cc(Cl)ccc3c(NCCCN(CCCNc3c4ccc(Cl)cc4nc4ccc(OC)cc34)C(=O)C(CNC(=O)OC(C)(C)C)NC(=O)OC(C)(C)C)c2c1` (stereo not drawn), the “Reduction of T. cruzi parasite load” value was 80%.
Still for that read-out and setting: the same measure for `COc1ccc2nc3cc(Cl)ccc3c(NCCCN(CCCNc3c4ccc(Cl)cc4nc4ccc(OC)cc34)C(=O)C(CCCCNC(=O)OCC3c4ccccc4-c4ccccc43)NC(=O)OC(C)(C)C)c2c1` (stereo not drawn): 80%.

For a further assay, the system named is Trypanosoma brucei. The assay can be described thus: Percentage of activity against Trypanosoma brucei at 6.25 uM. It is filed as functional.
Details: not given
The essentials:
as §3
In the case of `COc1ccc2nc3cc(Cl)ccc3c(NCCCN(CCCNc3c4ccc(Cl)cc4nc4ccc(OC)cc34)C(=O)C(CNC(=O)OC(C)(C)C)NC(=O)OC(C)(C)C)c2c1` (stereo not drawn), the “Inhibition of parasite multiplication” value is on record as 100%.
Still for that read-out and setting: the same measure for `COc1ccc2nc3cc(Cl)ccc3c(NCCCN(CCCNc3c4ccc(Cl)cc4nc4ccc(OC)cc34)C(=O)C(CCCCNC(=O)OCC3c4ccccc4-c4ccccc43)NC(=O)OC(C)(C)C)c2c1` (stereo not drawn): 100%.

Another assay deals with Trypanosoma brucei. The assay can be described thus: Percentage of activity against Trypanosoma brucei at 12.5 uM. It is filed as functional.
Details: not given
The essentials: as §3
Regarding `COc1ccc2nc3cc(Cl)ccc3c(NCCCN(CCCNc3c4ccc(Cl)cc4nc4ccc(OC)cc34)C(=O)C(CCCCNC(=O)OCC3c4ccccc4-c4ccccc43)NC(=O)OC(C)(C)C)c2c1` (stereo not drawn), the “Inhibition of parasite multiplication” value is 100%.

The subject of the next assay is MRC5. The assay can be described thus: Cytotoxicity on MRC-5 cells at 3.13 uM. The class given is functional. The settings on record: Homo sapiens. The essentials:
(§4)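 MRC-5 human diploid embryonic lung cells seeded at 5 000/well, washed after 24 h, then given 2-fold drug dilutions (25, 12.5, 6.25, 3.13 µM) in RPMI + 5% FCS, final DMSO below 0.5%. Incubated 7 days at 37 °C, 5% CO2. MTT colorimetric read-out, scored as % reduction of absorbance at 540 nm versus untreated controls.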
Regarding `COc1ccc2nc3cc(Cl)ccc3c(NCCCN(CCCNc3c4ccc(Cl)cc4nc4ccc(OC)cc34)C(=O)C(CNC(=O)OC(C)(C)C)NC(=O)OC(C)(C)C)c2c1` (stereo not drawn), the cytotoxicity at 3.13 µM was found to be 43%.
Same read-out and setting: the same measure for `COc1ccc2nc3cc(Cl)ccc3c(NCCCN(CCCNc3c4ccc(Cl)cc4nc4ccc(OC)cc34)C(=O)C(CCCCNC(=O)OCC3c4ccccc4-c4ccccc43)NC(=O)OC(C)(C)C)c2c1` (stereo not drawn): 20%.

The subject of a further assay is Trypanosoma cruzi. The experiment in a line: Percentage of activity against Trypanosoma cruzi at 3.13 uM. It is filed as functional.
Details: not given
The essentials:
as §1
Take `COc1ccc2nc3cc(Cl)ccc3c(NCCCN(CCCNc3c4ccc(Cl)cc4nc4ccc(OC)cc34)C(=O)C(CNC(=O)OC(C)(C)C)NC(=O)OC(C)(C)C)c2c1` (stereo not drawn): the “Reduction of T. cruzi parasite load” value is 40%.
Same read-out and setting: the same measure for `COc1ccc2nc3cc(Cl)ccc3c(NCCCN(CCCNc3c4ccc(Cl)cc4nc4ccc(OC)cc34)C(=O)C(CCCCNC(=O)OCC3c4ccccc4-c4ccccc43)NC(=O)OC(C)(C)C)c2c1` (stereo not drawn): 20%.

The next assay deals with Trypanosoma cruzi. The assay can be described thus: Percentage of activity against Trypanosoma cruzi at 12.5 uM; Toxic upon mouse primary peritoneal macrophages. It is filed as functional, organism-based.
Details: not given
The method, boiled down:
as §1
With `COc1ccc2nc3cc(Cl)ccc3c(NCCCN(CCCNc3c4ccc(Cl)cc4nc4ccc(OC)cc34)C(=O)C(CNC(=O)OC(C)(C)C)NC(=O)OC(C)(C)C)c2c1` (stereo not drawn), the Cytotoxicity entry is “Toxic”.
Same read-out and setting: the same measure for `COc1ccc2nc3cc(Cl)ccc3c(NCCCN(CCCNc3c4ccc(Cl)cc4nc4ccc(OC)cc34)C(=O)C(CCCCNC(=O)OCC3c4ccccc4-c4ccccc43)NC(=O)OC(C)(C)C)c2c1` (stereo not drawn): “Toxic”.

A further assay relates to Leishmania infantum. The experiment in a line: Percentage of activity against Leishmania infantum 6.25 uM. It is filed as functional.
Details: not given
The method, boiled down:
as §2
Regarding `COc1ccc2nc3cc(Cl)ccc3c(NCCCN(CCCNc3c4ccc(Cl)cc4nc4ccc(OC)cc34)C(=O)C(CNC(=O)OC(C)(C)C)NC(=O)OC(C)(C)C)c2c1` (stereo not drawn), the “Antileishmanial activity (% reduction of parasite load)” value is 99%.
Same read-out and setting: the same measure for `COc1ccc2nc3cc(Cl)ccc3c(NCCCN(CCCNc3c4ccc(Cl)cc4nc4ccc(OC)cc34)C(=O)C(CCCCNC(=O)OCC3c4ccccc4-c4ccccc43)NC(=O)OC(C)(C)C)c2c1` (stereo not drawn): 40%.

The subject of another assay is Trypanosoma brucei. The experiment in a line: Percentage of activity against Trypanosoma brucei at 1.56 uM.
Details: not given
It is filed as functional. The method, boiled down:
as §3
With `COc1ccc2nc3cc(Cl)ccc3c(NCCCN(CCCNc3c4ccc(Cl)cc4nc4ccc(OC)cc34)C(=O)C(CNC(=O)OC(C)(C)C)NC(=O)OC(C)(C)C)c2c1` (stereo not drawn), the “Percent inhibition of parasite multiplication” value turned out to be 100%.
For the molecule `COc1ccc2nc3cc(Cl)ccc3c(NCCCN(CCCNc3c4ccc(Cl)cc4nc4ccc(OC)cc34)C(=O)C(CCCCNC(=O)OCC3c4ccccc4-c4ccccc43)NC(=O)OC(C)(C)C)c2c1` (stereo not drawn), the “Percent inhibition of parasite multiplication” value amounted to 100%.

The next assay deals with Leishmania infantum. The experiment in a line: Percentage of activity against Leishmania infantum at 3.13 uM.
Details: not given
The class given is functional. The method, boiled down: as §2
In the case of `COc1ccc2nc3cc(Cl)ccc3c(NCCCN(CCCNc3c4ccc(Cl)cc4nc4ccc(OC)cc34)C(=O)C(CNC(=O)OC(C)(C)C)NC(=O)OC(C)(C)C)c2c1` (stereo not drawn), the “Percent antileishmanial activity (reduction of parasite load)” value is listed as 95%.
On the same count and under the same terms, for `COc1ccc2nc3cc(Cl)ccc3c(NCCCN(CCCNc3c4ccc(Cl)cc4nc4ccc(OC)cc34)C(=O)C(CCCCNC(=O)OCC3c4ccccc4-c4ccccc43)NC(=O)OC(C)(C)C)c2c1` (stereo not drawn) the value was 0%.

Another assay has as its system MRC5. The experiment in a line: Cytotoxicity on MRC-5 cells at 25 uM. The class given is functional. The settings on record: Homo sapiens. The essentials:
as §4
Molecule `COc1ccc2nc3cc(Cl)ccc3c(NCCCN(CCCNc3c4ccc(Cl)cc4nc4ccc(OC)cc34)C(=O)C(CNC(=O)OC(C)(C)C)NC(=O)OC(C)(C)C)c2c1` (stereo not drawn) came in with a cytotoxicity at 25 µM of 70%.
On the same count and under the same terms, the same measure for `COc1ccc2nc3cc(Cl)ccc3c(NCCCN(CCCNc3c4ccc(Cl)cc4nc4ccc(OC)cc34)C(=O)C(CCCCNC(=O)OCC3c4ccccc4-c4ccccc43)NC(=O)OC(C)(C)C)c2c1` (stereo not drawn): 100%.

A further assay relates to MRC5. The assay can be described thus: Cytotoxicity on MRC-5 cells at 6.25 uM. The class given is functional. The settings on record: Homo sapiens. The method, boiled down: as §4
As to `COc1ccc2nc3cc(Cl)ccc3c(NCCCN(CCCNc3c4ccc(Cl)cc4nc4ccc(OC)cc34)C(=O)C(CNC(=O)OC(C)(C)C)NC(=O)OC(C)(C)C)c2c1` (stereo not drawn), the cytotoxicity at 6.25 µM came out at 48%.
The same measure, in the same setting: the same measure for `COc1ccc2nc3cc(Cl)ccc3c(NCCCN(CCCNc3c4ccc(Cl)cc4nc4ccc(OC)cc34)C(=O)C(CCCCNC(=O)OCC3c4ccccc4-c4ccccc43)NC(=O)OC(C)(C)C)c2c1` (stereo not drawn): 80%.

The test system of the next assay is Leishmania infantum. The assay can be described thus: Percentage of activity against Leishmania infantum at 12.5 uM Concentration; Toxic upon mouse primary peritoneal macrophages.
Details: not given
It is filed as functional, organism-based. The method, boiled down: as §2
`COc1ccc2nc3cc(Cl)ccc3c(NCCCN(CCCNc3c4ccc(Cl)cc4nc4ccc(OC)cc34)C(=O)C(CNC(=O)OC(C)(C)C)NC(=O)OC(C)(C)C)c2c1` (stereo not drawn): the Cytotoxicity result is “Toxic”.
Regarding `COc1ccc2nc3cc(Cl)ccc3c(NCCCN(CCCNc3c4ccc(Cl)cc4nc4ccc(OC)cc34)C(=O)C(CCCCNC(=O)OCC3c4ccccc4-c4ccccc43)NC(=O)OC(C)(C)C)c2c1` (stereo not drawn), the Cytotoxicity entry was “Toxic”.

The subject of another assay is MRC5. The assay can be described thus: Cytotoxicity on MRC-5 cells at 12.5 uM. It is filed as functional. The settings on record: Homo sapiens. The method, boiled down:
as §4
`COc1ccc2nc3cc(Cl)ccc3c(NCCCN(CCCNc3c4ccc(Cl)cc4nc4ccc(OC)cc34)C(=O)C(CNC(=O)OC(C)(C)C)NC(=O)OC(C)(C)C)c2c1` (stereo not drawn): the cytotoxicity at 12.5 µM was found to be 50%.
`COc1ccc2nc3cc(Cl)ccc3c(NCCCN(CCCNc3c4ccc(Cl)cc4nc4ccc(OC)cc34)C(=O)C(CCCCNC(=O)OCC3c4ccccc4-c4ccccc43)NC(=O)OC(C)(C)C)c2c1` (stereo not drawn) returned a cytotoxicity at 12.5 µM of 90%.
